# Columns and labels:
# Type in all cases: functional
# NCI-H23 = assay: Growth inhibition of human NCI-H23 cells after 48 hrs by SRB assay; conditions: NCI-H23, 48 h
# Outline: (§1)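 NCI-60 panel screen. Cells exposed for 48 h to five concentrations (10−4, 10−5, 10−6, 10−7 and 10−8 M). Sulforhodamine B optical density is read just before compound addition (time zero) and after 48 h, for both treated and vehicle-control wells. Percent growth is calculated against control. GI50 is the concentration giving a 50% reduction in net cell growth relative to cell numbers on day 0.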
# IGROV-1 = assay: Growth inhibition of human IGROV1 cells after 48 hrs by SRB assay; conditions: IGROV-1, 48 h; outline: as §1
# SNB-19 = assay: Growth inhibition of human SNB19 cells after 48 hrs by SRB assay; conditions: SNB-19, 48 h; outline: as §1
# K562 = assay: Growth inhibition of human K562 cells after 48 hrs by SRB assay; conditions: K562, 48 h; outline: as §1
# [1] = Growth inhibition of human BT549 cells after 48 hrs by SRB assay; conditions: BT-549, 48 h; outline: as §1
# NCI-H322M = assay: Growth inhibition of human NCI-H322M cells after 48 hrs by SRB assay; outline: as §1
# [2] = Growth inhibition of human HCC2998 cells after 48 hrs by SRB assay; conditions: HCC 2998, 48 h; outline: as §1
# 786-0 = assay: Growth inhibition of human 786-0 cells after 48 hrs by SRB assay; conditions: 786-0, 48 h; outline: as §1
# OVCAR-4 = assay: Growth inhibition of human OVCAR4 cells after 48 hrs by SRB assay; conditions: OVCAR-4, 48 h; outline: as §1
# U-251 = assay: Growth inhibition of human U251 cells after 48 hrs by SRB assay; conditions: U-251, 48 h
# Outline: (§2)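 NCI-60 panel cells; preliminary single-dose screen at 10−5 M, then five-dose testing at 10−4 to 10−8 M (tenfold steps) with 48 h exposure. SRB-stained optical density read before compound addition (time zero), after 48 h with compound, and with vehicle control. Percent growth is calculated against control. GI50 is the concentration giving 50% reduction in net growth relative to day-0 cell number.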
# HL-60(TB) = assay: Growth inhibition of human HL-60(TB) cells after 48 hrs by SRB assay; conditions: HL-60, 48 h
# Outline: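 NCI-60 panel screen: cells were exposed to test agent at five concentrations (10−4, 10−5, 10−6, 10−7 and 10−8 M) for 48 h. Sulforhodamine B optical density was read at time zero and after exposure to compound or vehicle control, and growth percentage versus control was calculated. GI50 was taken as the concentration giving a 50% reduction in net cell growth relative to day 0 cell numbers.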
# [3] = Growth inhibition of human NCI-ADR-RES cells after 48 hrs by SRB assay; outline: as §1
# M14 = assay: Growth inhibition of human M14 cells after 48 hrs by SRB assay; conditions: M14, 48 h; outline: as §1
# SK-MEL-5 = assay: Growth inhibition of human SK-MEL-5 cells after 48 hrs by SRB assay; conditions: SK-MEL-5, 48 h; outline: as §1
# A549 = assay: Growth inhibition of human A549/ATCC cells after 48 hrs by SRB assay; conditions: A549, 48 h; outline: as §1
# NCI-H522 = assay: Growth inhibition of human NCI-H522 cells after 48 hrs by SRB assay; conditions: NCI-H522, 48 h; outline: as §1
# MDA-MB-468 = assay: Growth inhibition of human MDA-MB-468 cells after 48 hrs by SRB assay; conditions: MDA-MB-468, 48 h; outline: as §1
# PC-3 = assay: Growth inhibition of human PC3 cells after 48 hrs by SRB assay; conditions: PC-3, 48 h; outline: as §1
# UO-31 = assay: Growth inhibition of human UO31 cells after 48 hrs by SRB assay; conditions: UO-31, 48 h; outline: as §2
# ACHN = assay: Growth inhibition of human ACHN cells after 48 hrs by SRB assay; outline: as §1
# KM12 = assay: Growth inhibition of human KM12 cells after 48 hrs by SRB assay; conditions: KM12, 48 h; outline: as §1
# [4] = Growth inhibition of human RXF393 cells after 48 hrs by SRB assay; conditions: RXF 393, 48 h; outline: as §1
# TK-10 = assay: Growth inhibition of human TK10 cells after 48 hrs by SRB assay; conditions: TK-10, 48 h; outline: as §2
# SF-268 = assay: Growth inhibition of human SF268 cells after 48 hrs by SRB assay; conditions: SF-268, 48 h; outline: as §1
# [5] = Growth inhibition of human MOLT4 cells after 48 hrs by SRB assay; conditions: MOLT-4, 48 h; outline: as §1
# UACC-257 = assay: Growth inhibition of human UACC257 cells after 48 hrs by SRB assay; conditions: UACC-257, 48 h; outline: as §2
# [6] = Growth inhibition of human RPMI8226 cells after 48 hrs by SRB assay; conditions: RPMI-8226, 48 h; outline: as §1
# HCT-15 = assay: Growth inhibition of human HCT15 cells after 48 hrs by SRB assay; conditions: HCT-15, 48 h; outline: as §1
# HOP-62 = assay: Growth inhibition of human HOP62 cells after 48 hrs by SRB assay; conditions: HOP-62, 48 h; outline: as §1
# NCI-H226 = assay: Growth inhibition of human NCI-H226 cells after 48 hrs by SRB assay; conditions: NCI-H226, 48 h; outline: as §1
# OVCAR-8 = assay: Growth inhibition of human OVCAR8 cells after 48 hrs by SRB assay; conditions: OVCAR-8, 48 h; outline: as §1
# A498 = assay: Growth inhibition of human A498 cells after 48 hrs by SRB assay; conditions: A498, 48 h; outline: as §1
# CCRF-CEM = assay: Growth inhibition of human CCRF-CEM cells after 48 hrs by SRB assay; outline: as §1
# HT-29 = assay: Growth inhibition of human HT-29 cells after 48 hrs by SRB assay; conditions: HT-29, 48 h; outline: as §1
# HCT-116 = assay: Growth inhibition of human HCT116 cells after 48 hrs by SRB assay; conditions: HCT-116, 48 h; outline: as §1
# [7] = Growth inhibition of human HOP92 cells after 48 hrs by SRB assay; conditions: HOP-92, 48 h; outline: as §1
# [8] = Growth inhibition of human SF295 cells after 48 hrs by SRB assay; conditions: SF-295, 48 h; outline: as §1
# MCF7 = assay: Growth inhibition of human MCF7 cells after 48 hrs by SRB assay; conditions: MCF7, 48 h; outline: as §1
# CAKI-1 = assay: Growth inhibition of human Caki1 cells after 48 hrs by SRB assay; conditions: CAKI-1, 48 h; outline: as §1
# OVCAR-5 = assay: Growth inhibition of human OVCAR5 cells after 48 hrs by SRB assay; conditions: OVCAR-5, 48 h; outline: as §1
# [9] = Growth inhibition of human Hs578T cells after 48 hrs by SRB assay; conditions: Hs-578T; outline: as §1
# [10] = Growth inhibition of human SF539 cells after 48 hrs by SRB assay; conditions: SF-539, 48 h; outline: as §1
# [11] = Growth inhibition of human COLO205 cells after 48 hrs by SRB assay; conditions: COLO 205, 48 h; outline: as §1
# MDA-MB-435 = assay: Growth inhibition of human MDA-MB-435 cells after 48 hrs by SRB assay; conditions: MDA-MB-435, 48 h; outline: as §1
# SW-620 = assay: Growth inhibition of human SW620 cells after 48 hrs by SRB assay; conditions: SW-620, 48 h; outline: as §2
# SK-MEL-2 = assay: Growth inhibition of human SK-MEL-2 cells after 48 hrs by SRB assay; conditions: SK-MEL-2, 48 h; outline: as §1
# SK-MEL-28 = assay: Growth inhibition of human SK-MEL-28 cells after 48 hrs by SRB assay; conditions: SK-MEL-28, 48 h; outline: as §1
# MDA-MB-231 = assay: Growth inhibition of human MDA-MB-231/ATCC cells after 48 hrs by SRB assay; conditions: MDA-MB-231, 48 h; outline: as §1
# SN12C = assay: Growth inhibition of human SN12C cells after 48 hrs by SRB assay; outline: as §1
# [12] = Growth inhibition of human LOXIMVI cells after 48 hrs by SRB assay; conditions: LOX IMVI; outline: as §1
# SNB-75 = assay: Growth inhibition of human SNB75 cells after 48 hrs by SRB assay; conditions: SNB-75, 48 h; outline: as §2
# SK-OV-3 = assay: Growth inhibition of human SKOV3 cells after 48 hrs by SRB assay; conditions: SK-OV-3, 48 h; outline: as §1
# Malme-3M = assay: Growth inhibition of human MALME-3M cells after 48 hrs by SRB assay; outline: as §1
# UACC-62 = assay: Growth inhibition of human UACC62 cells after 48 hrs by SRB assay; conditions: UACC-62, 48 h; outline: as §2
# DU-145 = assay: Growth inhibition of human DU145 cells after 48 hrs by SRB assay; conditions: DU-145, 48 h; outline: as §1
# SR = assay: Growth inhibition of human SR cells after 48 hrs by SRB assay; outline: as §2
# T47D = assay: Growth inhibition of human T47D cells after 48 hrs by SRB assay; outline: as §2
# OVCAR-3 = assay: Growth inhibition of human OVCAR3 cells after 48 hrs by SRB assay; conditions: OVCAR-3, 48 h; outline: as §1
# NCI-H460 = assay: Growth inhibition of human NCI-H460 cells after 48 hrs by SRB assay; conditions: NCI-H460, 48 h; outline: as §1
smiles,measurement,setting,value
COc1cc(/C=C/c2cc3ccccc3o2)cc(OC)c1OC,GI50,NCI-H23,3090 nM
same,GI50,IGROV-1,807 nM
same,GI50,SNB-19,584 nM
same,GI50,K562,267 nM
same,GI50,[1],1090 nM
same,GI50,NCI-H322M,15900 nM
same,GI50,[2],334 nM
same,GI50,786-0,850 nM
same,GI50,OVCAR-4,1150 nM
same,GI50,U-251,668 nM
same,GI50,HL-60(TB),356 nM
same,GI50,[3],511 nM
same,GI50,M14,479 nM
same,GI50,SK-MEL-5,345 nM
same,GI50,A549,615 nM
same,GI50,NCI-H522,436 nM
same,GI50,MDA-MB-468,662 nM
same,GI50,PC-3,524 nM
same,GI50,UO-31,1150 nM
same,GI50,ACHN,863 nM
same,GI50,KM12,508 nM
same,GI50,[4],329 nM
same,GI50,TK-10,8460 nM
same,GI50,SF-268,861 nM
same,GI50,[5],852 nM
same,GI50,UACC-257,16400 nM
same,GI50,[6],700 nM
same,GI50,HCT-15,402 nM
same,GI50,HOP-62,775 nM
same,GI50,NCI-H226,1100 nM
same,GI50,OVCAR-8,2050 nM
same,GI50,A498,408 nM
same,GI50,CCRF-CEM,425 nM
same,GI50,HT-29,375 nM
same,GI50,HCT-116,522 nM
same,GI50,[7],170 nM
same,GI50,[8],356 nM
same,GI50,MCF7,373 nM
same,GI50,CAKI-1,580 nM
same,GI50,OVCAR-5,2940 nM
same,GI50,[9],499 nM
same,GI50,[10],273 nM
same,GI50,[11],406 nM
same,GI50,MDA-MB-435,78 nM
same,GI50,SW-620,444 nM
same,GI50,SK-MEL-2,767 nM
same,GI50,SK-MEL-28,837 nM
same,GI50,MDA-MB-231,1170 nM
same,GI50,SN12C,4090 nM
same,GI50,[12],895 nM
same,GI50,SNB-75,475 nM
same,GI50,SK-OV-3,656 nM
same,GI50,Malme-3M,413 nM
same,GI50,UACC-62,507 nM
same,GI50,DU-145,1860 nM
same,GI50,SR,94 nM
same,GI50,T47D,693 nM
same,GI50,OVCAR-3,429 nM
same,GI50,NCI-H460,416 nM
